# Assays:
# H3R [1] = biological target: T1, H3R (Homo sapiens, UniProt Q9Y5N1); type: binding; conditions: for effect of illumination of compound solution at 360 ± 20 nm on affinity: data not shown
# Procedure, shortened: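 A 1 mM stock of test compound was either illuminated at 360 ± 20 nm to PSS (checked by LC–MS) or kept dark; all later handling was in darkness. Competition ran at 10^-5 to 10^-12 M against 1.6 nM [3H]-Nα-methylhistamine. Membranes were homogenates of HEK293T cells PEI-transfected 48 h with human H3R (445 isoform). Incubation was 2 h at 25 °C in 50 mM Tris–HCl pH 7.4, followed by GF/C filtration and scintillation counting. Ki was obtained by Cheng–Prusoff; the shift was pKi cis minus pKi trans.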
# hH2R = hH2R (Homo sapiens, UniProt P25021); assay: H2R radioligand binding
# Sequence of hH2R (P25021 whole entry): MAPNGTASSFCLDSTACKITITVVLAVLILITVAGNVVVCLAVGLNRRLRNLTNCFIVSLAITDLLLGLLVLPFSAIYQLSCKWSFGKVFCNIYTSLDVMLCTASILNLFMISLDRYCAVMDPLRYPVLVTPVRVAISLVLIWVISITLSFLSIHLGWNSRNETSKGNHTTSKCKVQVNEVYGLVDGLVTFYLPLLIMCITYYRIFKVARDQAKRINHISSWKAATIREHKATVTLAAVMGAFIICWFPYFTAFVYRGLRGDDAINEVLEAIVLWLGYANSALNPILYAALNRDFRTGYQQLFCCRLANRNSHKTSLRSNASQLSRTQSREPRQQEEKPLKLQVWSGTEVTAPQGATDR
# hH4R = hH4R (Homo sapiens, UniProt Q9H3N8); assay: H4R radioligand binding
# Sequence of hH4R (Q9H3N8 whole entry): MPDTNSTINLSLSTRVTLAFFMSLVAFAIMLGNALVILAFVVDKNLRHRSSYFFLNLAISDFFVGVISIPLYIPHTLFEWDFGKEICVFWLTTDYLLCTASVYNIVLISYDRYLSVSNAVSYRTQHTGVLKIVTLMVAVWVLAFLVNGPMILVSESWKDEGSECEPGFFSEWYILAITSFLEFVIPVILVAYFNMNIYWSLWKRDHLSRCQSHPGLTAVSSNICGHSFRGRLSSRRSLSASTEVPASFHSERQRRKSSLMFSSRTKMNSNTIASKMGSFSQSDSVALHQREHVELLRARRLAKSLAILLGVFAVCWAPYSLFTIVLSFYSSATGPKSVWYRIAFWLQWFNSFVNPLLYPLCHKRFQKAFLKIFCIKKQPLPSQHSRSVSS
# H3R [2] = biological target: T1, H3R; assay: Two-electrode voltage clamp; type: cell-based
# [3] = Real-time photoisomerization rate by UV-vis under perpendicular illumination; type: physicochemical; conditions: 25 μM in 50 mM Tris-HCl pH 7.4 + 1% DMSO-d6
# Procedure, shortened: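 Real-time kinetics: test compound at 25 μM in 50 mM Tris–HCl pH 7.4 with 1% DMSO-d6. Illumination alternated between 360 ± 20 nm and 434 ± 9 nm, delivered perpendicular to the spectrometer beam. Spectra were taken at 1 s intervals, with absorbance followed at 344 or 319 nm depending on compound. Photoisomerization half-lives came from fits to the absorbance data.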
# [4] = Photostability and fatigue resistance under prolonged or repeated illumination; type: physicochemical
# T1 sequence (Q9Y5N1 whole entry, canonical isoform): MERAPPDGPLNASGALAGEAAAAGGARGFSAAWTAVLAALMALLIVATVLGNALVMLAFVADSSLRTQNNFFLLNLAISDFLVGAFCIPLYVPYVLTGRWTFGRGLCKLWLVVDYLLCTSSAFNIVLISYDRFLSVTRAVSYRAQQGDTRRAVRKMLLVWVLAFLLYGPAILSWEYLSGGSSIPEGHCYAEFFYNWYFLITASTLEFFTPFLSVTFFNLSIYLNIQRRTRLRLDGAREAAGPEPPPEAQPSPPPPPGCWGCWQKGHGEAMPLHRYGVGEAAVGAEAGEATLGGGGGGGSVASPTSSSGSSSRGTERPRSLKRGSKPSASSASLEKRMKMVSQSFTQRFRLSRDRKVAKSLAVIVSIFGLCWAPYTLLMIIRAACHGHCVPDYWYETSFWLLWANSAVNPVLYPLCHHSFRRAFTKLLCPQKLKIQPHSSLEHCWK
molecule,measurement,setting,value
O=C(c1ccc2cc(OCCCN3CCCCC3)ccc2c1)N1CCCC1 [Compound 1],effect of illumination of compound solution at 360 ± 20 nm on affinity,H3R [1],not affected
O=C(c1cccc(/N=N/c2cccc(OCCCN3CCCCC3)c2)c1)N1CCCC1 [Compound 28],increase in H3R binding affinity upon photoisomerization,"H3R [1]; illumination at 360 nm, PSS cis vs trans, listed as VUF14738",over 10 fold
same,affinity for H2R,hH2R,no measurable affinity
same,affinity for H4R,hH4R,no measurable affinity
same,change in current upon superfusion of compound only,H3R [2]; noninjected and H3R-GIRK expressing oocytes,did not result in changes in current
same,photoisomerization half-life,[3]; illumination 360 ± 20 nm,16 ± 0.9 s
same,photoisomerization half-life,[3]; illumination 434 ± 9 nm,11 ± 0.3 s
same,photodegradation (1H NMR and LC-MS),"[4]; 48 h illumination at 360 ± 20 nm, 0.77 mW/mm^2",no apparent photodegradation
same,resistance to fatigue / photobleaching,"[4]; over 1000 isomerization cycles, 360 ± 20 and 434 ± 9 nm, 20 s intervals",highly resistant to photobleaching
NCCc1c[nH]cn1 [Histamine],effect of illumination of compound solution at 360 ± 20 nm on affinity,H3R [1],not affected
NC(=NCc1ccc(Cl)cc1)SCCCc1cnc[nH]1 [clobenpropit],inhibition of GIRK channel activation by histamine (1 μM),"H3R [2]; simultaneous superfusion, 1 μM",fully inhibited
pertussis toxin,inhibition of GIRK channel activation by histamine (1 μM),"H3R [2]; pretreating the oocytes, 1.37 ng/oocyte",fully inhibited

# — paper PMC5879491 (Journal of the American Chemical Society, 2018)
